Results gathered from unrelated publications.
Each line is one published result; the experiments were not run side by side. In brackets after ≈: the same amount, converted by molar mass.

SMILES | target or system | assay | test system | conditions | quantity | result
C[C@@H]1[C@H](O)[C@@H](C)/C=C/C=C/C=C/C=C/C=C/C=C/C=C/[C@H](O[C@@H]2O[C@H](C)[C@@H](O)[C@H](N)[C@@H]2O)C[C@@H]2O[C@](O)(C[C@@H](O)C[C@@H](O)[C@H](O)CC[C@@H](O)C[C@@H](O)CC(=O)O[C@H]1C)C[C@H](O)[C@H]2C(=O)O | Pichia kudriavzevii | microbial growth, broth dilution | ATCC6258 | 48 h | MIC | 3.9 µg/mL (≈ 4.22 µM)
COC(=O)COc1ccc(NC(=O)C2(c3ccc(Cl)c(Cl)c3)CC2)cc1 | U-937 | cell growth or viability, ATP luminescence |  | 72 h | GI50 | 3 µM
C[C@@H](c1ncncc1F)[C@](O)(Cn1cncn1)c1ccc(F)cc1F | Acanthamoeba quina | parasite growth, resazurin |  | 7 days | IC50 | 24.1 µM
COC(=O)COc1cccc(NC(=O)C2(c3ccccc3)CC2)c1 | U-937 | cell growth or viability, ATP luminescence |  | 72 h | GI50 | 5.6 µM
Cc1cc(=O)oc2ccc(-c3cc(-c4ccc(Cl)cc4)nc(N)n3)c(O)c12 | KB | cell growth or viability, MTT |  | 8 µg/mL, 72 h | inhibition | 39%
C[C@@H]1[C@H](O)[C@@H](C)/C=C/C=C/C=C/C=C/C=C/C=C/C=C/[C@H](O[C@@H]2O[C@H](C)[C@@H](O)[C@H](N)[C@@H]2O)C[C@@H]2O[C@](O)(C[C@@H](O)C[C@@H](O)[C@H](O)CC[C@@H](O)C[C@@H](O)CC(=O)O[C@H]1C)C[C@H](O)[C@H]2C(=O)O | Pichia kudriavzevii | microbial growth, broth dilution | ATCC6258 |  | IC50 | 0.6 µg/mL
Cc1cc(=O)oc2ccc(-c3cc(-c4cccc([N+](=O)[O-])c4)nc(N)n3)c(O)c12 | KB | cell growth or viability, MTT |  | 2 µg/mL, 72 h | inhibition | 12%
CCCCCCCCCCCCCCN1CCN(CC(O)(Cn2cncn2)c2ccc(F)cc2F)CC1 (stereo not drawn) | Pichia kudriavzevii | microbial growth, broth dilution | ATCC6258 | 48 h | MIC | 0.975 µg/mL (≈ 1.88 µM)
Cc1cc(=O)oc2ccc(-c3cc(-c4cccc(Cl)c4)nc(N)n3)c(O)c12 | KB | cell growth or viability, MTT |  | 8 µg/mL, 72 h | inhibition | 5%
COC(=O)COc1cccc(NC(=O)C2(c3ccc(OC)cc3)CC2)c1 | U-937 | cell growth or viability, ATP luminescence |  | 72 h | GI50 | 3.6 µM
COc1ccc(-c2cc(-c3ccc4oc(=O)cc(C)c4c3O)nc(N)n2)cc1 | KB | cell growth or viability, MTT |  | 8 µg/mL, 72 h | inhibition | 0%
COC(=O)COc1ccc(NC(=O)C2(c3cccc(C)c3)CC2)cc1 | U-937 | cell growth or viability, ATP luminescence |  | 72 h | GI50 | > 200 µM
